Experimental data published in ChEMBL document CHEMBL4130541, “Nicrophorusamides A and B, Antibacterial Chlorinated Cyclic Peptides from a Gut Bacterium of the Carrion Beetle Nicrophorus concolor” (2017).
Converted amounts (≈) assume the structure as drawn. The source made the active and inactive calls. No cut-off for these calls is given here. Non-standard residues stand in square brackets, D forms with d. Residues, ends and D or L forms follow the SMILES beside them. Trp(5-Cl) = N[C@@H](Cc1c[nH]c2ccc(Cl)cc12)C(=O)O; dAsn(3R-OH) = NC(=O)[C@H](O)[C@@H](N)C(=O)O; aIle = CC[C@@H](C)[C@H](N)C(=O)O; Orn = NCCC[C@H](N)C(=O)O

Assays:
[1] = tested on: Trichophyton mentagrophytes; experiment: Antifungal activity against Trichophyton mentagrophytes IFM 40996; type: functional, organism-based
Enterococcus faecalis = experiment: Antibacterial activity against Enterococcus faecalis ATCC 19433 after 24 hrs by two fold serial dilution method; type: functional; conditions: ATCC 19433, 24 h
Summary of the method: (§1)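 Bacteria grown overnight in Mueller Hinton broth at 37 °C, centrifuged and washed twice with sterile water. Compounds dissolved in DMSO, then 2-fold serial dilutions 128 to 0.03 μg/mL in broth, final DMSO 1%. Inoculum ~10^7 cfu/mL added to reach final 5 × 10^5 cfu/mL. Incubated 24 h at 37 °C. MIC = lowest concentration inhibiting growth.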

Enterococcus faecium = experiment: Antibacterial activity against Enterococcus faecium ATCC 19434 after 24 hrs by two fold serial dilution method; type: functional; conditions: ATCC 19434, 24 h; summary of the method: as §1
Escherichia coli = experiment: Antibacterial activity against Escherichia coli ATCC 25922 after 24 hrs by two fold serial dilution method; type: functional
Summary of the method: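 Overnight culture grown in Mueller Hinton broth at 37 °C, centrifuged and washed twice in sterile water. Compound dissolved in DMSO, serially 2-fold diluted in MHB from 128 to 0.03 μg/mL, with DMSO held at 1% final. Inoculum 5 × 10^5 cfu/mL final. Incubated 24 h at 37 °C. MIC taken as the lowest concentration inhibiting growth.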

Aspergillus fumigatus = experiment: Antifungal activity against Aspergillus fumigatus HIC 6094; type: functional, organism-based
SK-HEP1 = experiment: Cytotoxicity against human SKHEP1 cells; type: functional, cell-based
A549 = experiment: Cytotoxicity against human A549 cells; type: functional, cell-based
SNU-638 = experiment: Cytotoxicity against human SNU638 cells; type: functional, cell-based
MDA-MB-231 = experiment: Cytotoxicity against human MDA-MB-231 cells; type: functional, cell-based
Trichophyton rubrum = experiment: Antifungal activity against Trichophyton rubrum NBRC 9185; type: functional, organism-based
Candida albicans = experiment: Antifungal activity against Candida albicans ATCC 10231; type: functional, organism-based
K562 = experiment: Cytotoxicity against human K562 cells; type: functional, cell-based
HCT-116 = experiment: Cytotoxicity against human HCT116 cells; type: functional, cell-based
Salmonella typhimurium = experiment: Antibacterial activity against Salmonella enterica ATCC 14028 after 24 hrs by two fold serial dilution method; type: functional; summary of the method: as §1
Staphylococcus aureus = experiment: Antibacterial activity against Staphylococcus aureus ATCC 25923 after 24 hrs by two fold serial dilution method; type: functional; conditions: ATCC 25923, 24 h; summary of the method: as §1

Row | SMILES | Activity [1] | MIC (Enterococcus faecalis) | MIC (Enterococcus faecium) | MIC (Escherichia coli) | Activity (Aspergillus fumigatus) | Activity (SK-HEP1) | Activity (A549) | Activity (SNU-638) | Activity (MDA-MB-231) | Activity (Trichophyton rubrum) | Activity (Candida albicans) | Activity (K562) | Activity (HCT-116) | MIC (Salmonella typhimurium; Salmonella enterica subsp. enterica serovar Typhimurium) | MIC (Staphylococcus aureus) | MIC (Escherichia coli; ATCC 25922, 24 h) | MIC (Salmonella typhimurium; ATCC 14028, 24 h)
1 | CC[C@@H](C)[C@@H]1NC(=O)[C@@H](CC(C)C)NC(=O)[C@@H](C(C)C)NC(=O)[C@H](Cc2c[nH]c3ccc(Cl)cc23)NC(=O)[C@@H](CC(N)=O)NC(=O)[C@H](CCCN)NC1=O | inactive | 128 µg/mL (≈ 165 µM) | 128 µg/mL (≈ 165 µM) | inactive | inactive | inactive | inactive | inactive | inactive | inactive | inactive | inactive | inactive | inactive | 64 µg/mL (≈ 82.6 µM) |  | 
2 | CC1(C)S[C@@H]2[C@H](NC(=O)[C@H](N)c3ccccc3)C(=O)N2[C@H]1C(=O)O [AMPICILLIN] |  | 0.5 µg/mL (≈ 1.43 µM) | 0.25 µg/mL (≈ 0.715 µM) |  |  |  |  |  |  |  |  |  |  |  | 0.13 µg/mL (≈ 0.372 µM) | 8 µg/mL (≈ 22.9 µM) | 0.13 µg/mL (≈ 0.372 µM)
3 | CC[C@@H](C)[C@@H]1NC(=O)[C@@H](CC(C)C)NC(=O)[C@@H](C(C)C)NC(=O)[C@H](Cc2c[nH]c3ccc(Cl)cc23)NC(=O)[C@@H]([C@@H](O)C(N)=O)NC(=O)[C@H](CCCN)NC1=O (cyclo([Orn][dAsn(3R-OH)][Trp(5-Cl)][dV][dL][aIle])) | inactive | 16 µg/mL (≈ 20.2 µM) | 16 µg/mL (≈ 20.2 µM) | inactive | inactive | inactive | inactive | inactive | inactive | inactive | inactive | inactive | inactive |  | 8 µg/mL (≈ 10.1 µM) |  | 16 µg/mL (≈ 20.2 µM)
